Assay results from ChEMBL document CHEMBL1151705, “Novel azalides derived from 16-membered macrolides. Part II: Isolation of the linear 9-formylcarboxylic acid and its sequential macrocyclization with an amino alcohol or an azidoamine” (2008).
Converted amounts (≈) assume the structure as drawn.

Assays:
[1] = system: Streptococcus pneumoniae; experiment: Antimicrobial activity against drug-susceptible Streptococcus pneumoniae 3 after 20 hrs by agar dilution method; assay type: functional; details: Streptococcus pneumoniae, 20 h; read-out: MIC
In short: (§1)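 Streptococci, H. influenzae and M. catarrhalis were precultured on blood agar plates. Suspensions of about 10⁶ CFU/ml were inoculated onto sensitivity disk agar supplemented with 5% horse blood and incubated at 37 °C for 20 h. MIC was read as the lowest drug concentration with no visible growth.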

[2] = system: Streptococcus pneumoniae; experiment: Antimicrobial activity against Streptococcus pneumoniae 7 expressing inducible ermB after 20 hrs by agar dilution method; assay type: functional; details: Streptococcus pneumoniae, 20 h; read-out: MIC; in short: as §1
[3] = system: Streptococcus pneumoniae; experiment: Antimicrobial activity against Streptococcus pneumoniae 9 expressing mefA after 20 hrs by agar dilution method; assay type: functional; details: Streptococcus pneumoniae, 20 h; read-out: MIC; in short: as §1
[4] = system: Haemophilus influenzae; experiment: Antimicrobial activity against drug-susceptible Haemophilus influenzae 2 after 20 hrs by agar dilution method; assay type: functional; details: Haemophilus influenzae, 20 h; read-out: MIC; in short: as §1
[5] = system: Haemophilus influenzae; experiment: Antimicrobial activity against drug-susceptible Haemophilus influenzae 1 after 20 hrs by agar dilution method; assay type: functional; details: Haemophilus influenzae, 20 h; read-out: MIC; in short: as §1
[6] = system: Staphylococcus aureus; experiment: Antimicrobial activity against Staphylococcus aureus 5 expressing inducible ermB after 20 hrs by agar dilution method; assay type: functional
In short: (§2)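 Agar dilution MIC. S. aureus seed culture was grown in sensitivity test broth. Cell suspension (about 10⁶ CFU/ml) was inoculated onto sensitivity disk agar with 5% horse blood and incubated at 37 °C for 20 h. MIC was the lowest drug concentration that prevented visible growth.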

[7] = system: Streptococcus pneumoniae; experiment: Antimicrobial activity against drug-susceptible Streptococcus pneumoniae DP1 Type1 after 20 hrs by agar dilution method; assay type: functional; in short: as §1
[8] = system: Streptococcus pyogenes; experiment: Antimicrobial activity against Streptococcus pyogenes 2 constitutively expressing ermB after 20 hrs by agar dilution method; assay type: functional; in short: as §1
[9] = system: Staphylococcus aureus; experiment: Antimicrobial activity against drug-susceptible Staphylococcus aureus 3 after 20 hrs by agar dilution method; assay type: functional; in short: as §2
[10] = system: Streptococcus pneumoniae; experiment: Antimicrobial activity against Streptococcus pneumoniae 6 constitutively expressing ermB after 20 hrs by agar dilution method; assay type: functional; details: Streptococcus pneumoniae, 20 h; read-out: MIC; in short: as §1
[11] = system: Streptococcus pneumoniae; experiment: Antimicrobial activity against Streptococcus pneumoniae 8 expressing inducible ermB after 20 hrs by agar dilution method; assay type: functional; details: Streptococcus pneumoniae, 20 h; read-out: MIC; in short: as §1
[12] = system: Moraxella catarrhalis; experiment: Antimicrobial activity against drug-susceptible Moraxella catarrhalis 1 after 20 hrs by agar dilution method; assay type: functional; in short: as §1
[13] = system: Streptococcus pneumoniae; experiment: Antimicrobial activity against drug-susceptible Streptococcus pneumoniae 2 after 20 hrs by agar dilution method; assay type: functional; details: Streptococcus pneumoniae, 20 h; read-out: MIC; in short: as §1
[14] = system: Staphylococcus aureus; experiment: Antimicrobial activity against Staphylococcus aureus 4 constitutively expressing ermA after 20 hrs by agar dilution method; assay type: functional; in short: as §2
[15] = system: Staphylococcus aureus; experiment: Antimicrobial activity against Staphylococcus aureus 6 expressing inducible ermC after 20 hrs by agar dilution method
[16] = system: Streptococcus pyogenes; experiment: Antimicrobial activity against drug-susceptible Streptococcus pyogenes 1 after 20 hrs by agar dilution method; assay type: functional; details: Streptococcus pyogenes, 20 h; read-out: MIC; in short: as §1
[17] = system: Streptococcus pneumoniae; experiment: Antimicrobial activity against Streptococcus pneumoniae 4 constitutively expressing ermB after 20 hrs by agar dilution method; assay type: functional; details: Streptococcus pneumoniae, 20 h; read-out: MIC; in short: as §1
[18] = system: Streptococcus pyogenes; experiment: Antimicrobial activity against Streptococcus pyogenes 3 expressing mefA after 20 hrs by agar dilution method; assay type: functional; details: Streptococcus pyogenes, 20 h; read-out: MIC; in short: as §1
[19] = system: Moraxella catarrhalis; experiment: Antimicrobial activity against drug-susceptible Moraxella catarrhalis 2 after 20 hrs by agar dilution method; assay type: functional; in short: as §1
[20] = system: Haemophilus influenzae; experiment: Antimicrobial activity against drug-susceptible Haemophilus influenzae 3 after 20 hrs by agar dilution method; assay type: functional; details: Haemophilus influenzae, 20 h; read-out: MIC; in short: as §1
[21] = system: Haemophilus influenzae; experiment: Antimicrobial activity against drug-susceptible Haemophilus influenzae 4 after 20 hrs by agar dilution method; assay type: functional; details: Haemophilus influenzae, 20 h; read-out: MIC; in short: as §1
[22] = system: Streptococcus pneumoniae; experiment: Antimicrobial activity against Streptococcus pneumoniae 5 constitutively expressing ermB/mefA after 20 hrs by agar dilution method; assay type: functional; details: Streptococcus pneumoniae, 20 h; read-out: MIC; in short: as §1
[23] = system: Staphylococcus aureus; experiment: Antimicrobial activity against drug-susceptible Staphylococcus aureus 209P JC-1 after 20 hrs by agar dilution method; assay type: functional; in short: as §2
[24] = system: Streptococcus pneumoniae; experiment: Antimicrobial activity against Streptococcus pneumoniae 10 expressing mefA after 20 hrs by agar dilution method; assay type: functional; details: Streptococcus pneumoniae, 20 h; read-out: MIC; in short: as §1
[25] = system: Staphylococcus aureus; experiment: Antimicrobial activity against drug-susceptible Staphylococcus aureus 2 after 20 hrs by agar dilution method; assay type: functional; in short: as §2

MIC [1] | MIC [2] | MIC [3] | MIC [4] | MIC [5] | MIC [6] | MIC [8] | MIC [9] | MIC [10] | MIC [11] | MIC [12] | MIC [13] | MIC [14] | MIC [15] | MIC [16] | MIC [17] | MIC [18] | MIC [19] | MIC [20] | MIC [21] | further results | Structure (SMILES)
0.25 µg/mL (≈ 0.257 µM) | > 128 µg/mL | 0.25 µg/mL (≈ 0.257 µM) | 2 µg/mL (≈ 2.06 µM) | 64 µg/mL (≈ 65.9 µM) | 0.5 µg/mL (≈ 0.515 µM) | > 128 µg/mL | 0.5 µg/mL (≈ 0.515 µM) | > 128 µg/mL | > 128 µg/mL | 2 µg/mL (≈ 2.06 µM) | 0.13 µg/mL (≈ 0.134 µM) | > 128 µg/mL | 1 µg/mL (≈ 1.03 µM) | 0.5 µg/mL (≈ 0.515 µM) | > 128 µg/mL | 2 µg/mL (≈ 2.06 µM) | 1 µg/mL (≈ 1.03 µM) | 16 µg/mL (≈ 16.5 µM) | 32 µg/mL (≈ 32.9 µM) | MIC ([7]; Streptococcus pneumoniae, 20 h, read-out: MIC): 0.13 µg/mL (≈ 0.134 µM); MIC [22]: > 128 µg/mL; MIC [23]: 1 µg/mL (≈ 1.03 µM); MIC [24]: 0.25 µg/mL (≈ 0.257 µM); MIC [25]: 2 µg/mL (≈ 2.06 µM) | CCOC(=O)[C@H]1[C@H](C)O[C@@H](O[C@H]2[C@H](N(C)C)[C@@H](O)[C@H](O[C@H]3[C@@H](CC=O)C[C@@H](C)[C@@H](O)CN(C)CCC(C/C=C/c4ccnc5ccccc45)NC(=O)C[C@@H](OC(=O)CC)[C@@H]3OC)O[C@@H]2C)C[C@@]1(C)O (single isomer, unassigned)
0.13 µg/mL (≈ 0.134 µM) | 32 µg/mL (≈ 32.9 µM) | 0.13 µg/mL (≈ 0.134 µM) | 2 µg/mL (≈ 2.06 µM) | 32 µg/mL (≈ 32.9 µM) | 1 µg/mL (≈ 1.03 µM) | > 128 µg/mL | 0.5 µg/mL (≈ 0.514 µM) | > 128 µg/mL | 32 µg/mL (≈ 32.9 µM) | 2 µg/mL (≈ 2.06 µM) | 0.13 µg/mL (≈ 0.134 µM) | > 128 µg/mL | 1 µg/mL (≈ 1.03 µM) | 0.25 µg/mL (≈ 0.257 µM) | > 128 µg/mL | 2 µg/mL (≈ 2.06 µM) | 2 µg/mL (≈ 2.06 µM) | 8 µg/mL (≈ 8.22 µM) | 8 µg/mL (≈ 8.22 µM) | MIC [7]: 0.06 µg/mL (≈ 0.0617 µM); MIC [22]: > 128 µg/mL; MIC [23]: 1 µg/mL (≈ 1.03 µM); MIC [24]: 0.13 µg/mL (≈ 0.134 µM); MIC [25]: 1 µg/mL (≈ 1.03 µM) | CCOC(=O)[C@H]1[C@H](C)O[C@@H](O[C@H]2[C@H](N(C)C)[C@@H](O)[C@H](O[C@H]3[C@@H](CC=O)C[C@@H](C)[C@@H](O)CN(C)CCC(CCCc4ccnc5ccccc45)NC(=O)C[C@@H](OC(=O)CC)[C@@H]3OC)O[C@@H]2C)C[C@@]1(C)O (stereo in doubt; form 1)
